According to ChEMBL document CHEMBL1151697, “Synthesis and structure-activity relationships for biphenyl H3 receptor antagonists with moderate anti-cholinesterase activity” (Bioorg Med Chem, 2008):
Active and inactive are the calls of the source. No cut-off for these calls is given here.

Tests used:
[1] = target: Histamine H3 receptor (Rattus norvegicus, UniProt Q9QYN8); experiment: Displacement of [3H]RAMHA from histamine H3 receptor in Wistar rat brain membrane; type: cell membranes
Method in brief: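 Membranes from male Wistar rat brain (150–200 g) incubated 45 min with 0.5 nM [3H]RAMHA and compound (0.03 nM to 10 µM) in 50 mM Tris–HCl pH 7.4, 50 mM NaCl, 0.5 mM EDTA. Vacuum filtration, two ice-cold buffer rinses. Nonspecific binding set with 10 µM thioperamide. pKi by Cheng–Prusoff.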

[2] = target: Histamine H2 receptor (Cavia porcellus) (UniProt P47747); experiment: Antagonist activity at histamine H2 receptor in guinea pig atrium assessed as changes in rate of spontaneous beat at upto 3 uM; type: functional, tissue-based; settings: Cardiac atrium
Method in brief: (§1)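 Guinea-pig atria (H2) in Ringer–Locke at 31 °C (mM: NaCl 154.0, KCl 5.6, CaCl2 1.08, NaHCO3 5.95, glucose 11.1), gassed 95% O2–5% CO2. Spontaneous beating rate recorded by cardiotachograph. Cumulative dimaprit curves (0.1–100 µM) run without and with compound up to 10 µM. Affinity given as pKB by Furchgott, or as pD2′ by Van Rossum if non-surmountable.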

[3] = target: T1, Histamine H3 receptor (Homo sapiens, UniProt Q9Y5N1); experiment: Antagonist activity at human histamine H3 receptor expressed in SK-N-MC cells by CRE-mediated beta-galactosidase reporter gene assay administered 10 mins before (R)-alpha-methylhistamine challenge after 6 hrs; type: functional, cell-based
Method in brief: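 SK-N-MC cells stably carrying human H3 and a β-galactosidase reporter. Compound added to medium, forskolin 5 min later, then (R)-α-methylhistamine 10 min after compound; 6 h at 37 °C. Cells lysed in phosphate assay buffer (pH 8) with 0.5% Triton and 40 mM β-mercaptoethanol; β-galactosidase read at 570 nm. Means of 4–6 experiments.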

[4] = target: T2, Histamine H4 receptor (Homo sapiens, UniProt Q9H3N8); experiment: Displacement of [3H]histamine from human histamine H4 receptor expressed in SK-N-MC cells at upto 10 uM
[5] = target: T1, Histamine H3 receptor; experiment: Displacement of [3H]RAMHA from human histamine H3 receptor expressed in SK-N-MC cells; type: cell-based
Method in brief: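 SK-N-MC membranes bearing human H3 incubated 60 min at room temperature with 0.5 nM [3H]-(R)-α-methylhistamine and competitor (0.01 nM to 10 µM). Rapid filtration, two washes in ice-cold 50 mM Tris–HCl/5 mM EDTA. Nonspecific binding with 10 µM histamine. pKi via Cheng–Prusoff; means of 4–6 experiments.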

[6] = target: T3, Acetylcholinesterase (Rattus norvegicus) (UniProt P37136); experiment: Inhibition of acetylcholinesterase in Wistar rat brain homogenate at upto 10 uM by Ellman's method; type: tissue-based
T3 sequence (whole entry): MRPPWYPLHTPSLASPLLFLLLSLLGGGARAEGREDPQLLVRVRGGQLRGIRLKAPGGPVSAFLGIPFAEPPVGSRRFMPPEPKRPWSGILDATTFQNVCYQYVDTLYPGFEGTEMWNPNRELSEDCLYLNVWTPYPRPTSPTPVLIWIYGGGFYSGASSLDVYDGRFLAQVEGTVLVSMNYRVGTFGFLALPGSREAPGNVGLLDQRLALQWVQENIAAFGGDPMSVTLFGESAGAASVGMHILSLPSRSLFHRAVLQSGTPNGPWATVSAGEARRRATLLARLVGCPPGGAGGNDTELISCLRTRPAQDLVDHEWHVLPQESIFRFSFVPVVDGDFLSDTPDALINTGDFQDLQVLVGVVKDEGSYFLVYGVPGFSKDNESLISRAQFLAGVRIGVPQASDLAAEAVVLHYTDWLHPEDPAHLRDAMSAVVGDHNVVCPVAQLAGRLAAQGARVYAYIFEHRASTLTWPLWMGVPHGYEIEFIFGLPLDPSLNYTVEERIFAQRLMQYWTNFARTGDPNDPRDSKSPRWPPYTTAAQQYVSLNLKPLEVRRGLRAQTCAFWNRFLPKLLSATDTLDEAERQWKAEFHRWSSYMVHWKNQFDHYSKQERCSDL

[7] = system: SK-N-MC; experiment: Cytotoxicity against human SK-N-MC cells at 10 uM after 6 hrs by MTT test; type: functional, cell-based
Method in brief: (§2)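 MTT viability test: SK-N-MC cells held 6 h with compound (1–10 µM) or vehicle. MTT (5 mg/ml stock) added for 3 h, cells washed in PBS, formazan dissolved in 0.1 N HCl in isopropanol, absorbance read at 570 nm. Viability given relative to control.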

[8] = system: SK-N-MC; experiment: Cytotoxicity against human SK-N-MC cells at 1 uM after 6 hrs by MTT test; type: functional, cell-based; method in brief: as §2
[9] = target: Histamine H1 receptor (Cavia porcellus) (UniProt P31389); experiment: Antagonist activity at histamine H1 receptor in guinea pig terminal ileum at upto 10 uM; type: functional, tissue-based
Method in brief: (§3)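 Guinea-pig (250–350 g) terminal ileum (H1) suspended isometrically in Krebs–Henseleit at 37 °C, aerated 95% O2–5% CO2. Cumulative histamine curves (1 nM to 1 µM) run without and with compound up to 10 µM. pKB (apparent pA2) from Furchgott's equation; pD2′ from Van Rossum's equation when antagonism was non-surmountable.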

[10] = target: Histamine H3 receptor (Cavia porcellus) (UniProt Q9JI35); experiment: Antagonist activity at histamine H3 receptor in electrically-stimulated guinea pig ileum assessed as inhibition of (R)-alpha-methylhistamine-induced twitch contraction in presence of 1 uM mepyramine; type: functional, tissue-based
Method in brief: (§4)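 Guinea-pig ileum, electrically stimulated (0.1 Hz, 1 ms, submaximal voltage). Twitch inhibition by cumulative (R)-α-methylhistamine (1 nM to 1 µM) with 1 µM mepyramine present. Compounds tested at 1 nM to 30 µM. Potency as pKB from Furchgott's equation, or as pD2′ (Van Rossum) for non-surmountable antagonism.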

[11] = target: T3, Acetylcholinesterase (Rattus norvegicus); experiment: Inhibition of acetylcholinesterase in Wistar rat brain homogenate at upto 1 to 100 uM by Ellman's method; type: tissue-based
Method in brief: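 Male Wistar rat (150–200 g) brain homogenate in 0.1 M phosphate buffer (pH 8.0) with DTNB (5 mM) and compound at 1–100 µM. Reaction started at 37 °C by adding acetylthiocholine (75 mM solution) and stopped after 15 min with 4% formalin. 5-Thio-2-nitrobenzoate absorbance at 412 nm. Percent inhibition versus control; reported as pIC50.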

[12] = target: Histamine H2 receptor (Cavia porcellus) (UniProt P47747); experiment: Antagonist activity at histamine H2 receptor in guinea pig atrium assessed as changes in rate of spontaneous beat at upto 1 uM; type: functional, tissue-based; settings: Cardiac atrium; method in brief: as §1
[13] = target: Histamine H1 receptor (Cavia porcellus) (UniProt P31389); experiment: Antagonist activity at histamine H1 receptor in guinea pig terminal ileum at upto 1 uM; type: functional, tissue-based; method in brief: as §3
[14] = target: T4, Acetylcholinesterase (Rattus norvegicus, UniProt P37136); experiment: Inhibition of acetylcholinesterase in Wistar rat brain homogenate by Ellman's method; type: tissue-based
T4 sequence (P37136 whole entry): T3 sequence (whole entry)

[15] = target: Histamine H1 receptor (Cavia porcellus) (UniProt P31389); experiment: Antagonist activity at histamine H1 receptor in guinea pig terminal ileum; type: functional, tissue-based; method in brief: as §3
[16] = target: T2, Histamine H4 receptor; experiment: Displacement of [3H]histamine from human histamine H4 receptor expressed in SK-N-MC cells
[17] = target: Histamine H3 receptor (Cavia porcellus) (UniProt Q9JI35); experiment: Antagonist activity at histamine H3 receptor in electrically-stimulated guinea pig ileum assessed as inhibition of (R)-alpha-methylhistamine-induced twitch contraction at upto 1 uM in presence of 1 uM mepyramine; type: functional, tissue-based; method in brief: as §4
[18] = target: Histamine H2 receptor (Cavia porcellus) (UniProt P47747); experiment: Antagonist activity at histamine H2 receptor in guinea pig atrium assessed as changes in rate of spontaneous beat at upto 0.1 uM; type: functional, tissue-based; settings: Cardiac atrium; method in brief: as §1
[19] = target: Histamine H2 receptor (Cavia porcellus) (UniProt P47747); experiment: Antagonist activity at histamine H2 receptor in guinea pig atrium assessed as changes in rate of spontaneous beat at upto 10 uM; type: functional, tissue-based; settings: Cardiac atrium; method in brief: as §1

Histamine H1 receptor (Cavia porcellus), sequence (P31389 whole entry): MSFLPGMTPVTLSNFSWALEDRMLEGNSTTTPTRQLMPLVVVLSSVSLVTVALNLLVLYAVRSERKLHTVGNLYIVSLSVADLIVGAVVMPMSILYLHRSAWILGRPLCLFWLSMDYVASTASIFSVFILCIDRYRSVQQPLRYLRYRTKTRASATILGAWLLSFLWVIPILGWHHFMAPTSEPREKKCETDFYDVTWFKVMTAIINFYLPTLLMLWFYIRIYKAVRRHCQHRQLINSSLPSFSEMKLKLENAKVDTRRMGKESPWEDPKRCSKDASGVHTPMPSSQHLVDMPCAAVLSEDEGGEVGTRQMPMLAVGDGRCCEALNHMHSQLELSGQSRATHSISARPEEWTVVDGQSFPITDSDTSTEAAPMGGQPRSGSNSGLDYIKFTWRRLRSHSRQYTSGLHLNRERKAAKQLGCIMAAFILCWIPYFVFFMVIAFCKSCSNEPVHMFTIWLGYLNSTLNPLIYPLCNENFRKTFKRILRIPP
T2 sequence (Q9H3N8 whole entry): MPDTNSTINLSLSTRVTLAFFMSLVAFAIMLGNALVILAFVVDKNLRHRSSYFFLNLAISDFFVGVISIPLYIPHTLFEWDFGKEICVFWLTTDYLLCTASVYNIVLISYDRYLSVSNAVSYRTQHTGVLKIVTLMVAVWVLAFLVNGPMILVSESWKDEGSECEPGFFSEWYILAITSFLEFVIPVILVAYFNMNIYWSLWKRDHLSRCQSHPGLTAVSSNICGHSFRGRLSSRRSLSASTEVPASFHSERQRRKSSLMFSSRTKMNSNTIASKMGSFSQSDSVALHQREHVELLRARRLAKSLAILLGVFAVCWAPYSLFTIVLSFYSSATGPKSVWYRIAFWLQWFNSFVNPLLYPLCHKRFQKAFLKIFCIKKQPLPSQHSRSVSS
Histamine H3 receptor (Cavia porcellus), sequence (Q9JI35 whole entry): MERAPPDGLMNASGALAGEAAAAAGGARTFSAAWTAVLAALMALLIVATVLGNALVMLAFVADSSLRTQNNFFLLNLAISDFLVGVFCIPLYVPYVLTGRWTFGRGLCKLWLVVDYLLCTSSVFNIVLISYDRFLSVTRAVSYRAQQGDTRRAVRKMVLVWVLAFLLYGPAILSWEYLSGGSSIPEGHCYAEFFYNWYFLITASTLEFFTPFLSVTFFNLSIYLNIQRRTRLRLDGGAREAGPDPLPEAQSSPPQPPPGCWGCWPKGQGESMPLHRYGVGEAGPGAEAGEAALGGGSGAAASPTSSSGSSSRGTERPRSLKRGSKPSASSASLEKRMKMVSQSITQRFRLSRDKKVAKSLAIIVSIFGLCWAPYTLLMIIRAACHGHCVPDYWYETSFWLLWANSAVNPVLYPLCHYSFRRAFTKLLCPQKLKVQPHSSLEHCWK
T1 sequence (Q9Y5N1 whole entry): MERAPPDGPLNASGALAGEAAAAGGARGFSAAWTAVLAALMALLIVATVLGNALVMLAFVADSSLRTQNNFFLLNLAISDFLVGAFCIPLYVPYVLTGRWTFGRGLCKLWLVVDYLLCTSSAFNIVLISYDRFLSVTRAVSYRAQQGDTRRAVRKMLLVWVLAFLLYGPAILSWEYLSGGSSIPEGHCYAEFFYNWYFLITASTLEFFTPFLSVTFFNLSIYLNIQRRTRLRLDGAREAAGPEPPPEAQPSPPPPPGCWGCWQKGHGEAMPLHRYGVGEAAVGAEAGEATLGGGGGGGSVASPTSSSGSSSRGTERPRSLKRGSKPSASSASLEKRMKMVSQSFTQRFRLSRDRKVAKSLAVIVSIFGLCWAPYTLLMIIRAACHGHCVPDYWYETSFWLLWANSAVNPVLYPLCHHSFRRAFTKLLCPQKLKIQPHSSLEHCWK
Histamine H2 receptor (Cavia porcellus), sequence (P47747 whole entry): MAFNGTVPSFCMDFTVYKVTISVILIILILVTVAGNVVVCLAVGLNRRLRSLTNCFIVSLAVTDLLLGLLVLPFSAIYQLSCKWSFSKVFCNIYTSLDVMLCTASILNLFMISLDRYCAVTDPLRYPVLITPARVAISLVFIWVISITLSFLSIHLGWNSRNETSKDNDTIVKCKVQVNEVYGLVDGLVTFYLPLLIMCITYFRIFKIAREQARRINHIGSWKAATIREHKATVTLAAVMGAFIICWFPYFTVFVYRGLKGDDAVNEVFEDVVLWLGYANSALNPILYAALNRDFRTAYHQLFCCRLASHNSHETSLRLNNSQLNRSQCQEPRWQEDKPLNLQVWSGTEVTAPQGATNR
Histamine H3 receptor (Rattus norvegicus, UniProt Q9QYN8), sequence (Q9QYN8 whole entry): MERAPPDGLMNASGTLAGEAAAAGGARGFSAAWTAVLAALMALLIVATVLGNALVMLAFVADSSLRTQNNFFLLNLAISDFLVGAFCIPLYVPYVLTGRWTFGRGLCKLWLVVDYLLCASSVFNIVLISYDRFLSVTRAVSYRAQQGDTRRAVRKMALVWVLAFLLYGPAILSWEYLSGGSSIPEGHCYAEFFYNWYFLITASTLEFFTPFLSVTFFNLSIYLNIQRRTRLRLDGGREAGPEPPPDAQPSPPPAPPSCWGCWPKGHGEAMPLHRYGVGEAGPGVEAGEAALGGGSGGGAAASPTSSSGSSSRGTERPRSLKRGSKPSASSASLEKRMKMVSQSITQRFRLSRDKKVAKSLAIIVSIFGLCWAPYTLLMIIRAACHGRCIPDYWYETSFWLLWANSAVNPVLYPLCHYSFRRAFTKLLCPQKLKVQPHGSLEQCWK

Row | Structure (SMILES) | Ki [1] | Activity [2] | pKb [3] | Activity [4] | Ki [5] | Activity [6] | Activity [7] | Activity [8] | Activity [9] | pKb [10] | inhibition [11] | Activity [12] | Activity [13] | IC50 [14] | pD2 [15] | Ki [16] | pKb [15] | Activity [17] | Activity [18] | Activity [19]
1 | CN(C)Cc1ccc(-c2ccc(CN3CCCCC3)cc2)cc1 | 1.32 nM | inactive | 8.92 | inactive | 2.19 nM | inactive | Not toxic | Not toxic | inactive | 9.05 | – | – | – | – | – | – | – | – | – | –
2 | c1cc(-c2ccc(CNC3CCCCC3)cc2)ccc1CNC1CCCCC1 | – | – | 6.54 | inactive | – | – | Not toxic | Not toxic | – | 5.82 | 70% | inactive | inactive | 5130 nM | – | – | – | – | – | –
3 | CN(Cc1ccc(-c2ccc(CN(C)C3CCCCC3)cc2)cc1)C1CCCCC1 | – | – | 7.27 | – | – | – | Not toxic | Not toxic | – | 7.45 | 57% | inactive | – | 1660 nM | 5.24 | 6460 nM | – | – | – | –
4 | CCCN(CCC)C(=O)Cc1ccc(-c2ccc(CN3CCCCC3)cc2)cc1 | 53.7 nM | – | 8.16 | inactive | 8.51 nM | – | Not toxic | Not toxic | – | 8 | 80% | inactive | – | 11200 nM | – | – | 5.44 | – | – | –
5 | CCCCCNCc1ccc(-c2ccc(CNCCCCC)cc2)cc1 | – | – | 6.51 | – | – | inactive | Not toxic | Not toxic | – | – | – | inactive | inactive | – | – | 6460 nM | – | inactive | – | –
6 | CN(Cc1ccccc1)Cc1ccc(-c2ccc(CN3CCCCC3)cc2)cc1 | 14.1 nM | – | 7.98 | inactive | 6.76 nM | – | Not toxic | Not toxic | – | 7.34 | 79% | – | – | 3160 nM | 4.75 | – | – | – | inactive | –
7 | CC(=O)N1CCN(Cc2ccc(-c3ccc(CN4CCN(C(C)=O)CC4)cc3)cc2)CC1 | – | – | 6.7 | inactive | – | inactive | Not toxic | Not toxic | – | – | – | – | – | – | 4.81 | – | – | inactive | – | inactive
8 | c1cc(-c2ccc(CN3CCCCC3)cc2)ccc1CN1CCCCC1 | – | – | 8.77 | – | 3.39 nM | – | Not toxic | Not toxic | – | 8.58 | 82% | – | – | 5890 nM | 4.84 | 25100 nM | – | – | – | inactive
9 | CCCN(CCC)Cc1ccc(-c2ccc(CC(=O)N3CCCCC3)cc2)cc1 | 178 nM | – | 6.96 | inactive | 251 nM | – | Not toxic | Not toxic | – | 7.24 | 65% | inactive | – | 10500 nM | – | – | 5.44 | – | – | –
10 | CC1CCN(CCc2ccc(-c3ccc(CCN4CCC(C)CC4)cc3)cc2)CC1 | 55 nM | – | 8.17 | inactive | 16.6 nM | inactive | Not toxic | Not toxic | – | 7.43 | – | – | – | – | – | – | 5.85 | – | inactive | –
11 | c1cc(-c2ccc(CN3CCCCC3)cc2)ccc1CNC1CCCCC1 | – | – | 8.03 | inactive | – | – | Not toxic | Not toxic | inactive | 7.59 | 73% | inactive | – | 5750 nM | – | – | – | – | – | –
12 | N#Cc1ccc(OCc2ccc(-c3ccc(CN4CCCCC4)cc3)cc2)cc1 | 70.8 nM | – | 7.27 | inactive | 75.9 nM | inactive | Not toxic | Not toxic | inactive | 7.27 | – | inactive | – | – | – | – | – | – | – | –
13 | CC1CC(C)CN(Cc2ccc(-c3ccc(CN4CCCCC4)cc3)cc2)C1 (stereo unspecified) | 2.4 nM | inactive | 8.48 | inactive | 0.871 nM | – | Not toxic | Not toxic | – | 9.02 | 91% | – | – | 2400 nM | – | – | 6.15 | – | – | –
14 | CC1CC(C)CN(Cc2ccc(-c3ccc(CN4CC(C)CC(C)C4)cc3)cc2)C1 (stereo unspecified) | – | – | 6.19 | – | – | inactive | Not toxic | Not toxic | – | – | – | – | – | – | 5.08 | 13800 nM | – | – | – | inactive
15 | CCCN(CCC)Cc1ccc(-c2ccc(CCN3CCCCC3)cc2)cc1 | 10.7 nM | – | 8.82 | inactive | 3.89 nM | – | Not toxic | Not toxic | inactive | 7.98 | 80% | inactive | – | 6760 nM | – | – | – | – | – | –
16 | c1cc(-c2ccc(CN3CCCCC3)cc2)ccc1CCN1CCCCC1 | 8.32 nM | – | 9.28 | inactive | 2 nM | – | Not toxic | Not toxic | inactive | 8.73 | 91% | inactive | – | 1100 nM | – | – | – | – | – | –
